How the values were obtained:
[1] = target: T1, Polyunsaturated fatty acid 5-lipoxygenase (Homo sapiens, UniProt P09917); experiment: Inhibition of 5-lipoxygenase in S100 supernatant assessed as inhibition of (5(S)-hydroperoxy-6-trans-8,11,14-cis-eicosatetraenoic acid production preincubated for 15 mins measured after 10 mins by HPLC method
T1 sequence (P09917 whole entry): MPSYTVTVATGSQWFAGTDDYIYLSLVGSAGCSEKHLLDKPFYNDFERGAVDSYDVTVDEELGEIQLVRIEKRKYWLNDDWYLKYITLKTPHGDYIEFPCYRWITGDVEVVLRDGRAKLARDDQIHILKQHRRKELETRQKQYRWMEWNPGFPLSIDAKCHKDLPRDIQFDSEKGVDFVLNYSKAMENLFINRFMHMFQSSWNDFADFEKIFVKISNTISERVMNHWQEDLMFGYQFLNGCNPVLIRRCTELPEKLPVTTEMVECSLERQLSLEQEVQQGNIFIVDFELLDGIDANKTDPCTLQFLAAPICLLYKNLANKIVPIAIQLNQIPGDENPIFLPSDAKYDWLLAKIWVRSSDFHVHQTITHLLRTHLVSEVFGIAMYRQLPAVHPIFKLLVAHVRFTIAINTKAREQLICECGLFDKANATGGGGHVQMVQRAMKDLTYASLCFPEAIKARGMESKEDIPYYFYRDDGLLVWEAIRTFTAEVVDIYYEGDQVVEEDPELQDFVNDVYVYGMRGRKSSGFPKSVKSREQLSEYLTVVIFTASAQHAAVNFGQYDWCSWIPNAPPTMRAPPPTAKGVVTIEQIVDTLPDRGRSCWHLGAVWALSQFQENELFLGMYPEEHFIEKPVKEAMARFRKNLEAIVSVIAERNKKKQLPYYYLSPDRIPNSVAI
Outline: (§1)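 Cell-free assay using the 100000g supernatant (S100) of human PMNL homogenates. Samples were preincubated with compound, then 5-LO product formation was started with 1 mM CaCl₂ plus 20 μM arachidonic acid. Three increasing concentrations were tested in three to five independent experiments and normalized to DMSO control. IC₅₀ was estimated by linear interpolation around 50% activity.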

[2] = target: T1, Polyunsaturated fatty acid 5-lipoxygenase; experiment: Inhibition of 5-lipoxygenase in human polymorphonuclear leukocytes assessed as inhibition of LTB4 production preincubated for 15 mins measured after 10 mins by HPLC method; assay type: cell-based; conditions: pooled result: one value given for 2 cell lines, strains, targets or settings
Outline: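 Isolated intact human polymorphonuclear leukocytes were preincubated with compound, then stimulated with 2.5 μM ionophore A23187 plus exogenous arachidonic acid (20 μM) to bypass cPLA₂ substrate supply. Three increasing concentrations were tested in three to five independent experiments and normalized to DMSO control. IC₅₀ was read by linear interpolation around 50% activity, reported as mean with SEM.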

[3] = target: T1, Polyunsaturated fatty acid 5-lipoxygenase; experiment: Inhibition of 5-lipoxygenase in S100 supernatant assessed as inhibition of LTB4 production preincubated for 15 mins measured after 10 mins by HPLC method; outline: as §1
[4] = target: T2, Polyunsaturated fatty acid 5-lipoxygenase (Homo sapiens) (UniProt P09917); experiment: Inhibition of 5-lipoxygenase in human polymorphonuclear leukocytes assessed as residual activity at 30 uM relative to control; assay type: cell-based
T2 sequence (whole entry): T1 sequence (P09917 whole entry)
Outline: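 Intact isolated human PMNL were preincubated with compound, then 5-LO product formation was elicited with 2.5 μM A23187 and 20 μM exogenous arachidonic acid. Activity was expressed relative to DMSO control.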

[5] = target: T2, Polyunsaturated fatty acid 5-lipoxygenase (Homo sapiens); experiment: Inhibition of 5-lipoxygenase in S100 supernatant assessed as residual activity at 30 uM relative to control
Outline: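 PMNL homogenate 100000g supernatant (S100) was preincubated with compound, then stimulated with 1 mM CaCl₂ and 20 μM arachidonic acid. 5-LO product formation was expressed relative to DMSO control.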

[6] = target: T1, Polyunsaturated fatty acid 5-lipoxygenase; experiment: Inhibition of 5-lipoxygenase

Row | SMILES | IC50 [1] [nM] | IC50 [2] [nM] | IC50 [3] [nM] | Activity [4] [%] | Activity [5] [%] | IC50 [6] [nM]
1 | CN(C)c1ccc(/C=C2\SC(N3CCCCC3)=NC2=O)cc1 | > 30000 | 20000 | > 30000 | > 60 | > 60 | –
2 | COc1ccc(/C=C2\SC(c3ccc(O)cc3)=NC2=O)cc1 | 650 | 1690 | 650 | – | – | –
3 | COc1cc(/C=C2\SC(c3ccccc3)=NC2=O)cc(Cl)c1O | 3000 | 9500 | 3000 | – | – | –
4 | C/C(=C1/SC(O)=NC1=O)c1cc(-c2ccccc2)c(O)c(-c2ccccc2)c1 | – | – | – | – | – | > 10000
5 | COc1cccc(/C=C2\SC(c3ccccc3)=NC2=O)c1O | 540 | 480 | 540 | – | – | –
6 | COc1cc(/C=C2\SC(c3ccc(C)cc3)=NC2=O)cc(Cl)c1O | 2700 | > 10000 | 2700 | – | – | –
7 | COc1ccc(/C=C2\SC(c3ccc(C)cc3)=NC2=O)c(OC)c1 | 980 | 2020 | 980 | – | – | –
8 | CCOc1cc(/C=C2\SC(c3ccc(C)cc3)=NC2=O)cc(Cl)c1O | 1250 | 2900 | 1250 | – | – | –
9 | COc1ccc(/C=C2\SC(c3ccc(OC)cc3)=NC2=O)cc1 | 4000 | 320 | 4000 | – | – | –
10 | COc1cc(/C=C2\SC(c3ccccc3)=NC2=O)cc([N+](=O)[O-])c1O | 3000 | 4400 | 3000 | – | – | –
11 | O=C1/C(=C/C=C/c2ccco2)S/C(=N\c2ccccc2)N1c1ccccc1 | > 30000 | 30000 | > 30000 | > 60 | > 60 | –
12 | COc1ccc(/C=C2\SC(N3CCCC3)=NC2=O)cc1 | > 30000 | > 30000 | > 30000 | > 60 | > 60 | –
13 | COc1cccc(/C=C2\SC(c3ccc(C)cc3)=NC2=O)c1O | 1300 | 800 | 1300 | – | – | –
14 | COC(=O)COc1ccc(C2=NC(=O)/C(=C/c3ccc(OC)cc3)S2)cc1 | 580 | 860 | 580 | – | – | –
15 | COc1ccc(/C=C2\SC(c3ccc(N)cc3)=NC2=O)cc1 | 630 | 1930 | 630 | – | – | –
16 | Cc1ccc(/C=C2\SC(Nc3ccc4ccccc4c3)=NC2=O)cc1 | > 30000 | > 30000 | > 30000 | > 60 | > 60 | –
17 | CCCOc1ccc(/C=C2\SC(N3CCCCCC3)=NC2=O)cc1 | 14000 | 12000 | 14000 | – | – | –
18 | O=C1N=C(Nc2ccccc2)S/C1=C\c1ccccc1 | > 30000 | > 30000 | > 30000 | > 60 | > 60 | –

Continued by falling IC50 [1], values first:

Row | IC50 [1] [nM] | IC50 [2] [nM] | IC50 [3] [nM] | Activity [4] [%] | Activity [5] [%] | IC50 [6] [nM] | SMILES
19 | 500 | 2000 | 500 | – | – | – | CCOc1ccc(/C=C2\SC(c3ccccc3)=NC2=O)cc1
20 | 400 | 2450 | 400 | – | – | – | COc1ccc(/C=C2\SC(c3ccc(C)cc3)=NC2=O)c(OC)c1OC
21 | 350 | 730 | 350 | – | – | – | Cc1ccc(C2=NC(=O)/C(=C/c3ccccc3)S2)cc1
22 | 300 | 4300 | 300 | – | – | – | O=C1N=C(c2ccccc2)S/C1=C\c1c2ccccc2cc2ccccc12
23 | 300 | 580 | 300 | – | – | – | Cc1ccc(C2=NC(=O)/C(=C/c3cccc(Cl)c3)S2)cc1
24 | 300 | 660 | 300 | – | – | – | COc1ccc(/C=C2\SC(c3ccc(C)cc3)=NC2=O)cc1
25 | 300 | 910 | 300 | – | – | – | CC(C)(C)c1ccc(/C=C2\SC(c3ccccc3)=NC2=O)cc1
26 | 300 | 650 | 300 | – | – | – | COc1cc(Cl)cc(/C=C2\SC(c3ccccc3)=NC2=O)c1O
27 | 230 | 400 | 230 | – | – | – | Cc1ccc(C2=NC(=O)/C(=C/C=C/c3ccccc3)S2)cc1
28 | 190 | 2110 | 190 | – | – | – | COC(=O)COc1ccc(/C=C2\SC(c3ccc(C)cc3)=NC2=O)cc1
29 | 150 | 530 | 150 | – | – | – | COc1ccc(/C=C2\SC(c3ccccc3)=NC2=O)cc1
30 | 130 | 350 | 130 | – | – | – | COc1ccc(OC)c(/C=C2\SC(c3ccc(C)cc3)=NC2=O)c1
31 | 130 | 380 | 130 | – | – | – | COc1ccc(/C=C2\SC(c3cccc(C(C)=O)c3)=NC2=O)cc1
32 | 120 | 240 | 120 | – | – | – | COc1ccc(/C=C2\SC(c3cccc(F)c3)=NC2=O)cc1
33 | 110 | 550 | 110 | – | – | – | COc1ccc(/C=C2\SC(c3ccc(C(C)=O)cc3)=NC2=O)cc1
34 | 110 | 400 | 110 | – | – | – | O=C1N=C(c2ccc(Cl)cc2)S/C1=C\c1ccc(O)cc1
35 | 90 | 280 | 90 | – | – | – | COc1ccc(/C=C2\SC(c3ccc(Cl)cc3)=NC2=O)cc1
